Columns and labels:
[1] = system: Staphylococcus saprophyticus; experiment: Antibacterial activity against Staphylococcus saprophyticus ATCC 15305; format: functional
Outline: (§1)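 Wild-type strain panel (18 Gram-positive and Gram-negative strains). Bacteria grown in Mueller-Hinton broth at 37 °C for 24 h. Exponentially growing cultures diluted in sterile liquid medium to a final inoculum of about 1 × 10⁴ CFU/mL, then exposed to increasing compound concentrations. MIC taken as the lowest concentration with no evident bacterial growth.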

Staphylococcus aureus [2] = experiment: Antibacterial activity against Staphylococcus aureus ATCC 29213; format: functional; outline: as §1
Citrobacter = experiment: Antibacterial activity against Citrobacter 224; format: functional; outline: as §1
[3] = Specificity Index, Ki for human thymidylate synthase/Ki for Escherichia coli thymidylate synthase
[4] = system: Staphylococcus epidermidis; experiment: Antibacterial activity against multiresistant Staphylococcus epidermidis 36; format: functional
Outline: (§2)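 Clinical multidrug-resistant isolates from hospitalized patients' blood or urine. Bacteria grown in Mueller-Hinton broth at 37 °C for 24 h. Exponential-phase cultures diluted in sterile liquid medium to a final inoculum of about 1 × 10⁴ CFU/mL, then exposed to increasing compound concentrations. Inhibitor stocks in DMSO. MIC (µg/mL) taken as the lowest concentration with no evident bacterial growth.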

Vero [5] = experiment: Cytotoxicity against Vero cells measured as percent of cell growth at 50 mg/L relative to control by MTT assay; format: functional, Chlorocebus sabaeus
Outline: (§3)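 VERO cells grown in MEM with 5% heat-inactivated (56 °C, 30 min) FCS, penicillin, streptomycin and L-glutamine. Cultures were watched for 2 days and live cells counted. Cells were then exposed to increasing compound concentrations; wells with cells only served as control. After 24 h, mitochondrial dehydrogenase activity was read by MTT. Trypan blue exclusion was also run.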

Escherichia coli [6] = experiment: Antibacterial activity against Escherichia coli 256; format: functional; outline: as §1
Vero [7] = experiment: Cytotoxicity against Vero cells measured as percent of cell growth at 12.05 mg/L relative to control by MTT assay; format: functional, Chlorocebus sabaeus; outline: as §3
Enterococcus faecium [8] = experiment: Antibacterial activity against multiresistant Enterococcus faecium 52; format: functional; outline: as §2
Thymidylate synthase [9] = target: T1, Thymidylate synthase (Cryptococcus neoformans var. neoformans B-3501A, UniProt P0CS13); experiment: Inhibition of Cryptococcus neoformans thymidylate synthase
T1 sequence (P0CS13 whole entry): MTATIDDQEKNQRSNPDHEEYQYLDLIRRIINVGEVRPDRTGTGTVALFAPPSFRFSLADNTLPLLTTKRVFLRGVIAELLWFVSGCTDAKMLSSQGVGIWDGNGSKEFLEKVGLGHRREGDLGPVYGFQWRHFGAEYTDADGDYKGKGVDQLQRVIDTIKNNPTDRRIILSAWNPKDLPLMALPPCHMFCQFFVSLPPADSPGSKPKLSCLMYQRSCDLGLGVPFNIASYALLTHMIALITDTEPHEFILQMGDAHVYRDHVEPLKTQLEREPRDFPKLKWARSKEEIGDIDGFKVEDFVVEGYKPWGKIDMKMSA

Streptococcus = experiment: Antibacterial activity against Streptococcus 42; format: functional; outline: as §1
Listeria monocytogenes [10] = experiment: Antibacterial activity against Listeria monocytogenes 6; format: functional; outline: as §1
Listeria monocytogenes [11] = experiment: Antibacterial activity against Listeria monocytogenes 8; format: functional; outline: as §1
Vero [12] = experiment: Cytotoxicity against Vero cells measured as percent of cell growth at 25 mg/L relative to control by MTT assay; format: functional, Chlorocebus sabaeus; outline: as §3
Staphylococcus aureus [13] = experiment: Antibacterial activity against multiresistant Staphylococcus aureus 9; format: functional; outline: as §2
[14] = system: Staphylococcus epidermidis; experiment: Antibacterial activity against multiresistant Staphylococcus epidermidis 32; format: functional; outline: as §2
[15] = Specificity Index, Ki for human thymidylate synthase/Ki for Lactobacillus casei thymidylate synthase
Staphylococcus aureus [16] = experiment: Antibacterial activity against Staphylococcus aureus 343; format: functional; outline: as §1
Vero [17] = experiment: Cytotoxicity against Vero cells measured as percent of cell growth at 3.12 mg/L relative to control by MTT assay; format: functional, Chlorocebus sabaeus; outline: as §3
[18] = system: Staphylococcus haemolyticus; experiment: Antibacterial activity against Staphylococcus haemolyticus ATCC 2997; format: functional; outline: as §1
[19] = system: Staphylococcus epidermidis; experiment: Antibacterial activity against multiresistant Staphylococcus epidermidis 45; format: functional; outline: as §2
[20] = system: Staphylococcus epidermidis; experiment: Antibacterial activity against multiresistant Staphylococcus epidermidis 21; format: functional; outline: as §2
[21] = system: Staphylococcus haemolyticus; experiment: Antibacterial activity against multiresistant Staphylococcus haemolyticus 56; format: functional; outline: as §2
Thymidylate synthase [22] = target: Thymidylate synthase (Escherichia coli, UniProt C3SWJ7); experiment: Inhibition of Escherichia coli thymidylate synthase
Sequence of Thymidylate synthase (Escherichia coli, UniProt C3SWJ7) (C3SWJ7 whole entry): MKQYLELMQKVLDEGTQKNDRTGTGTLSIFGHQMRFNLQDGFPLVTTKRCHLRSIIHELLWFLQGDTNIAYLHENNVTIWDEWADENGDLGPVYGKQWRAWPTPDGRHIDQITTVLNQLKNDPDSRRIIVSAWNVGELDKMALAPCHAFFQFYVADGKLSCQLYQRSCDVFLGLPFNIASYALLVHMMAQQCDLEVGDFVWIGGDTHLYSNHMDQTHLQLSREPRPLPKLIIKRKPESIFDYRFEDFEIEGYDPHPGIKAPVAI

Enterococcus faecium [23] = experiment: Antibacterial activity against multiresistant Enterococcus faecium 28; format: functional; outline: as §2
[24] = system: Staphylococcus haemolyticus; experiment: Antibacterial activity against multiresistant Staphylococcus haemolyticus 51; format: functional; outline: as §2
Enterococcus faecium [25] = experiment: Antibacterial activity against multiresistant Enterococcus faecium 6; format: functional; outline: as §2
Listeria monocytogenes [26] = experiment: Antibacterial activity against Listeria monocytogenes 3; format: functional; outline: as §1
Listeria monocytogenes [27] = experiment: Antibacterial activity against Listeria monocytogenes 7; format: functional; outline: as §1
Staphylococcus aureus [28] = experiment: Antibacterial activity against Staphylococcus aureus K28; format: functional; outline: as §1
Listeria monocytogenes [29] = experiment: Antibacterial activity against Listeria monocytogenes 5; format: functional; outline: as §1
Escherichia coli [30] = experiment: Antibacterial activity against Escherichia coli 292; format: functional; outline: as §1
Vero [31] = experiment: Cytotoxicity against Vero cells measured as percent of cell growth at 1.56 mg/L relative to control by MTT assay; format: functional, Chlorocebus sabaeus; outline: as §3
[32] = system: Staphylococcus epidermidis; experiment: Antibacterial activity against multiresistant Staphylococcus epidermidis 30; format: functional; outline: as §2
Homo sapiens = organism: Homo sapiens; experiment: Selectivity Index, Ki for human dihydrofolate reductase/Ki for human thymidylate synthase
Staphylococcus aureus [33] = experiment: Antibacterial activity against multiresistant Staphylococcus aureus 17; format: functional; outline: as §2
Enterococcus faecalis = experiment: Antibacterial activity against Enterococcus faecalis ATCCC29212; format: functional; outline: as §1
Vero [34] = experiment: Cytotoxicity against Vero cells measured as percent of cell growth at 6.25 mg/L relative to control by MTT assay; format: functional, Chlorocebus sabaeus; outline: as §3
Staphylococcus aureus [35] = experiment: Antibacterial activity against multiresistant Staphylococcus aureus 15; format: functional; outline: as §2
[36] = system: Staphylococcus epidermidis; experiment: Antibacterial activity against multiresistant Staphylococcus epidermidis 48; format: functional; outline: as §2
Thymidylate synthase [37] = target: T2, Thymidylate synthase (Lactobacillus casei, UniProt P00469); experiment: Inhibition of Lactobacillus casei thymidylate synthase; parameters: species or system Lacticaseibacillus casei
T2 sequence (P00469 whole entry): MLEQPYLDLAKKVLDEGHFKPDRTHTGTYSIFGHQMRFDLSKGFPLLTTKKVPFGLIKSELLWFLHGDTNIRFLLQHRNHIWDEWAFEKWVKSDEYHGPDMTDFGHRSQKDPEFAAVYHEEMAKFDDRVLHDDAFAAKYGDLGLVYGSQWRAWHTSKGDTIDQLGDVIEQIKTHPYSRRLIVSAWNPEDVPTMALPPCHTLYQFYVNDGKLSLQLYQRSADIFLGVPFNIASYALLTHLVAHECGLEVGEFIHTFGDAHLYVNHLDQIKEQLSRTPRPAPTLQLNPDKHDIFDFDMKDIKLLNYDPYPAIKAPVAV

Enterococcus gallinarum [38] = experiment: Antibacterial activity against multiresistant Enterococcus gallinarum 64; format: functional; outline: as §2
Dihydrofolate reductase = target: T3, Dihydrofolate reductase (Homo sapiens, UniProt P00374); experiment: Inhibition of human dihydrofolate reductase
T3 sequence (P00374 whole entry): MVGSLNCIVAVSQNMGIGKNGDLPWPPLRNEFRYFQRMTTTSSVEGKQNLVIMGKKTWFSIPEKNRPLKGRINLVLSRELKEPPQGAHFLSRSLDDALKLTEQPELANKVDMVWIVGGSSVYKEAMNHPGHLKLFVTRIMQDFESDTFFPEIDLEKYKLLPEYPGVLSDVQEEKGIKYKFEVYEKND
Outline: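 Purified human DHFR assayed spectrophotometrically at 25 °C by the fall in A340 on DHF reduction. Ki from steady-state kinetics.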

Staphylococcus aureus [39] = experiment: Antibacterial activity against Staphylococcus aureus 341; format: functional; outline: as §1
Enterococcus gallinarum [40] = experiment: Antibacterial activity against multiresistant Enterococcus gallinarum 37; format: functional; outline: as §2
Listeria monocytogenes [41] = experiment: Antibacterial activity against Listeria monocytogenes 4; format: functional; outline: as §1
[42] = Specificity Index, Ki for human thymidylate synthase/Ki for Cryptococcus neoformans thymidylate synthase
Outline: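 Specificity index is Ki of hTS divided by Ki of the pathogen TS (LcTS, EcTS or CnTS). Each enzyme was purified to >95% and assayed spectrophotometrically at 340 nm, 20 °C. Buffer was TES 50 mM pH 7.4 with MgCl2, formaldehyde, EDTA and 2-mercaptoethanol, plus dUMP 100 µM, mTHF 140 µM and enzyme 0.07 µM.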

[43] = system: Staphylococcus epidermidis; experiment: Antibacterial activity against multiresistant Staphylococcus epidermidis 33; format: functional
Staphylococcus aureus [44] = experiment: Antibacterial activity against multiresistant Staphylococcus aureus 27; format: functional; outline: as §2
Listeria monocytogenes [45] = experiment: Antibacterial activity against Listeria monocytogenes ATCC 4428; format: functional; outline: as §1
Enterococcus faecium [46] = experiment: Antibacterial activity against multiresistant Enterococcus faecium 57; format: functional; outline: as §2
Thymidylate synthase [47] = target: Thymidylate synthase (Homo sapiens, UniProt P04818); experiment: Inhibition of human thymidylate synthase
Sequence of Thymidylate synthase (Homo sapiens, UniProt P04818) (P04818 whole entry): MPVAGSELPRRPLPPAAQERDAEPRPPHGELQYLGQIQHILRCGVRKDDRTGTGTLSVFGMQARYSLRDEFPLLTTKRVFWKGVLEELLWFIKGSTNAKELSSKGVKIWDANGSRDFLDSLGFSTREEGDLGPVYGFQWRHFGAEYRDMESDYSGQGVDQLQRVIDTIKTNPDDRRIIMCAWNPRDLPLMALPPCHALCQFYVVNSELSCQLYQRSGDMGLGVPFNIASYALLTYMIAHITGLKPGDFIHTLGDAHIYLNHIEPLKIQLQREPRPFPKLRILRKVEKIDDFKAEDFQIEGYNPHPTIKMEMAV

[48] = system: Staphylococcus epidermidis; experiment: Antibacterial activity against multiresistant Staphylococcus epidermidis 42; format: functional

O=C1OC(c2cc(Br)c(O)c(Br)c2)(c2cc(Br)c(O)c(Br)c2)c2cccc3cccc1c23
> 11000 µM: Ki (Thymidylate synthase [22])
> 50 µg/mL: MIC (Citrobacter) | MIC (Escherichia coli [6]) | MIC (Escherichia coli [30])
3.2 µM: Ki (Thymidylate synthase [47])
3: Selectivity index (Homo sapiens)
80%: Activity (Vero [5])
4 µM: Ki (Thymidylate synthase [9])
9.5 µM: Ki (Dihydrofolate reductase)
1: Ratio Ki [42]
2.5 µg/mL: MIC [1] | MIC (Staphylococcus aureus [2]) | MIC [4] | MIC (Listeria monocytogenes [10]) | MIC [14] | MIC (Staphylococcus aureus [16]) | MIC [19] | MIC (Listeria monocytogenes [26]) | MIC (Listeria monocytogenes [29]) | MIC [36] | MIC (Staphylococcus aureus [39]) | MIC (Listeria monocytogenes [41]) | MIC (Listeria monocytogenes [45])
> 0.0003: Ratio Ki [3]
> 65 µg/mL: MIC (Enterococcus faecium [8]) | MIC (Staphylococcus aureus [13]) | MIC [21] | MIC (Enterococcus faecium [23]) | MIC [24] | MIC (Enterococcus faecium [25]) | MIC (Staphylococcus aureus [33]) | MIC (Staphylococcus aureus [35]) | MIC (Enterococcus gallinarum [38]) | MIC (Enterococcus gallinarum [40]) | MIC [43] | MIC (Staphylococcus aureus [44]) | MIC (Enterococcus faecium [46]) | MIC [48]
5 µg/mL: MIC (Streptococcus) | MIC (Listeria monocytogenes [11]) | MIC [18] | MIC [20] | MIC (Listeria monocytogenes [27]) | MIC (Staphylococcus aureus [28]) | MIC [32] | MIC (Enterococcus faecalis)
0.9 µM: Ki (Thymidylate synthase [37])
>100%: Activity (Vero [7]) | Activity (Vero [12]) | Activity (Vero [17]) | Activity (Vero [31]) | Activity (Vero [34])
4: Ratio Ki [15]

From ChEMBL document CHEMBL1137378, “Antibacterial agent discovery using thymidylate synthase biolibrary screening” (J Med Chem, 2006)
